Data from ChEMBL document CHEMBL3352472, “Discovery of 4-aryl-7-hydroxyindoline-based P2Y1 antagonists as novel antiplatelet agents” (J Med Chem, 2014).
Active and inactive are the calls of the source. No cut-off for these calls is given here.

What was measured:
[1] = target: T1, P2Y purinoceptor 1 (Homo sapiens, UniProt P47900); assay: Antagonist activity at P2Y1 receptor in washed human platelets assessed as 1 uM 2-methylthio-ADP-induced calcium flux by FLIPR assay; assay type: functional
[2] = Metabolic stability in human liver microsomes assessed as compound remaining at 0.5 uM after 10 mins; assay type: ADME; details: read-out: Stability
Procedure, shortened: (§1)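 Compound at 0.5 μM incubated 10 min with 1 mg/mL human, rat or mouse liver microsomes; percentage of parent remaining reported.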

[3] = Metabolic stability in rat liver microsomes assessed as compound remaining at 0.5 uM after 10 mins; assay type: ADME; details: read-out: Stability; procedure, shortened: as §1
[4] = Metabolic stability in mouse liver microsomes assessed as compound remaining at 0.5 uM after 10 mins; assay type: ADME; details: read-out: Stability; procedure, shortened: as §1
[5] = Clearance in rat at 0.5 mg/kg by cassette dosing method; assay type: ADME, organism-based; design: dose 0.5 mg/kg; details: in vivo
[6] = Volume of distribution at steady state in rat at 0.5 mg/kg by cassette dosing method; assay type: ADME, organism-based; design: dose 0.5 mg/kg; details: in vivo, read-out: Vdss
[7] = Oral bioavailability in rat at 0.5 mg/kg by cassette dosing method; assay type: ADME, organism-based; details: in vivo
[8] = tested on: Oryctolagus cuniculus; assay: Induction of bleeding time in rabbit model of electrically-induced carotid artery thrombosis at 0.1 mg/kg, iv + 0.033 mg/kg/hr, iv dosed 30 mins before electrical stimulation (reference value: 1 +/- 0.05); assay type: organism-based; details: in vivo, 0.5 h
[9] = tested on: Oryctolagus cuniculus; assay: Induction of bleeding time in rabbit model of electrically-induced carotid artery thrombosis at 0.3 mg/kg, iv + 1 mg/kg/hr, iv dosed 30 mins before electrical stimulation (reference value: 1 +/- 0.05); assay type: organism-based; details: in vivo, 0.5 h
[10] = tested on: Oryctolagus cuniculus; assay: Induction of bleeding time in rabbit model of electrically-induced carotid artery thrombosis at 90% antithrombotic dose administered 30 mins before electrical stimulation (reference value: 1 +/- 0.05); assay type: organism-based; details: in vivo, 0.5 h
[11] = Aqueous solubility of the compound; assay type: physicochemical; details: buffer
Procedure, shortened: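 Amorphous solid; solubility measured at pH 3.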

[12] = Clearance in rat at 0.5 mg/kg, iv by discrete dosing method; assay type: ADME, organism-based; design: dose 0.5 mg/kg, route intravenous; details: in vivo
Procedure, shortened: (§2)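 Discrete rat PK; 0.5 mg/kg iv given in solution in DMAc/cremophor/EtOH/water (10/10/10/70).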

[13] = Volume of distribution in rat at 0.5 mg/kg, iv by discrete dosing method; assay type: ADME, organism-based; design: dose 0.5 mg/kg, route intravenous; details: in vivo; procedure, shortened: as §2
[14] = Half life in rat at 0.5 mg/kg, iv by discrete dosing method; assay type: ADME, organism-based; design: dose 0.5 mg/kg, route intravenous; details: in vivo; procedure, shortened: as §2
[15] = Oral bioavailability in rat at 15 mg/kg by discrete dosing method; assay type: ADME, organism-based; details: in vivo
Procedure, shortened: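 Discrete rat PK; 15 mg/kg oral and 0.5 mg/kg iv, both in solution in DMAc/cremophor/EtOH/water (10/10/10/70).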

[16] = Antagonist activity at P2Y1 receptor in platelet-enriched rabbit plasma assessed as 10 uM ADP-induced platelet aggregation preincubated for 1 min followed by ADP induction measured at 5 mins by aggregometric analysis; assay type: cell-free; details: Oryctolagus cuniculus
[17] = tested on: Oryctolagus cuniculus; assay: Antithrombotic activity in rabbit model of electrically-induced carotid artery thrombosis assessed as reduction in thrombus formation at 0.003 mg/kg, iv + 0.01 mg/kg/hr, iv dosed 30 mins before electrical stimulation (reference value: 3 +/- 2%); assay type: functional
[18] = tested on: Oryctolagus cuniculus; assay: Antithrombotic activity in rabbit model of electrically-induced carotid artery thrombosis assessed as reduction in thrombus formation at 0.01 mg/kg, iv + 0.033 mg/kg/hr, iv dosed 30 mins before electrical stimulation (reference value: 3 +/- 2%); assay type: functional
[19] = tested on: Oryctolagus cuniculus; assay: Antithrombotic activity in rabbit model of electrically-induced carotid artery thrombosis assessed as reduction in thrombus formation at 0.03 mg/kg, iv + 0.1 mg/kg/hr, iv dosed 30 mins before electrical stimulation (reference value: 3 +/- 2%); assay type: functional
[20] = tested on: Oryctolagus cuniculus; assay: Antithrombotic activity in rabbit model of electrically-induced carotid artery thrombosis assessed as reduction in thrombus formation at 0.1 mg/kg, iv + 0.033 mg/kg/hr, iv dosed 30 mins before electrical stimulation (reference value: 3 +/- 2%); assay type: functional
[21] = tested on: Oryctolagus cuniculus; assay: Antithrombotic activity in rabbit model of electrically-induced carotid artery thrombosis assessed as reduction in thrombus formation at 0.3 mg/kg, iv + 1 mg/kg/hr, iv dosed 30 mins before electrical stimulation (reference value: 3 +/- 2%); assay type: functional
[22] = tested on: Oryctolagus cuniculus; assay: Induction of bleeding time in rabbit model of electrically-induced carotid artery thrombosis at 0.003 mg/kg, iv + 0.01 mg/kg/hr, iv dosed 30 mins before electrical stimulation (reference value: 1 +/- 0.05); assay type: organism-based; details: in vivo, 0.5 h
[23] = tested on: Oryctolagus cuniculus; assay: Induction of bleeding time in rabbit model of electrically-induced carotid artery thrombosis at 0.01 mg/kg, iv + 0.033 mg/kg/hr, iv dosed 30 mins before electrical stimulation (reference value: 1 +/- 0.05); assay type: organism-based; details: in vivo, 0.5 h
[24] = tested on: Oryctolagus cuniculus; assay: Induction of bleeding time in rabbit model of electrically-induced carotid artery thrombosis at 0.03 mg/kg, iv + 0.1 mg/kg/hr, iv dosed 30 mins before electrical stimulation (reference value: 1 +/- 0.05); assay type: organism-based; details: in vivo, 0.5 h
[25] = target: T1, P2Y purinoceptor 1; assay: Antagonist activity at P2Y1 receptor in platelet-enriched human plasma assessed as 10 uM ADP-induced platelet aggregation at 40 uM preincubated for 1 min followed by ADP induction measured at 5 mins by aggregometric analysis; assay type: cell-free
[26] = tested on: Oryctolagus cuniculus; assay: Antithrombotic activity in rabbit model of electrically-induced carotid artery thrombosis assessed as reduction in thrombus formation dosed 30 mins before electrical stimulation; assay type: functional, organism-based
[27] = tested on: Oryctolagus cuniculus; assay: Induction of bleeding time in rabbit model of electrically-induced carotid artery thrombosis at 80% antithrombotic dose administered 30 mins before electrical stimulation (reference value: 1 +/- 0.05); assay type: organism-based; details: in vivo, 0.5 h
[28] = target: hERG (KCNH2) (Homo sapiens, UniProt Q12809); assay: Inhibition of human ERG at 1 uM by patch clamp assay
Chain of hERG (KCNH2) (Q12809 whole entry): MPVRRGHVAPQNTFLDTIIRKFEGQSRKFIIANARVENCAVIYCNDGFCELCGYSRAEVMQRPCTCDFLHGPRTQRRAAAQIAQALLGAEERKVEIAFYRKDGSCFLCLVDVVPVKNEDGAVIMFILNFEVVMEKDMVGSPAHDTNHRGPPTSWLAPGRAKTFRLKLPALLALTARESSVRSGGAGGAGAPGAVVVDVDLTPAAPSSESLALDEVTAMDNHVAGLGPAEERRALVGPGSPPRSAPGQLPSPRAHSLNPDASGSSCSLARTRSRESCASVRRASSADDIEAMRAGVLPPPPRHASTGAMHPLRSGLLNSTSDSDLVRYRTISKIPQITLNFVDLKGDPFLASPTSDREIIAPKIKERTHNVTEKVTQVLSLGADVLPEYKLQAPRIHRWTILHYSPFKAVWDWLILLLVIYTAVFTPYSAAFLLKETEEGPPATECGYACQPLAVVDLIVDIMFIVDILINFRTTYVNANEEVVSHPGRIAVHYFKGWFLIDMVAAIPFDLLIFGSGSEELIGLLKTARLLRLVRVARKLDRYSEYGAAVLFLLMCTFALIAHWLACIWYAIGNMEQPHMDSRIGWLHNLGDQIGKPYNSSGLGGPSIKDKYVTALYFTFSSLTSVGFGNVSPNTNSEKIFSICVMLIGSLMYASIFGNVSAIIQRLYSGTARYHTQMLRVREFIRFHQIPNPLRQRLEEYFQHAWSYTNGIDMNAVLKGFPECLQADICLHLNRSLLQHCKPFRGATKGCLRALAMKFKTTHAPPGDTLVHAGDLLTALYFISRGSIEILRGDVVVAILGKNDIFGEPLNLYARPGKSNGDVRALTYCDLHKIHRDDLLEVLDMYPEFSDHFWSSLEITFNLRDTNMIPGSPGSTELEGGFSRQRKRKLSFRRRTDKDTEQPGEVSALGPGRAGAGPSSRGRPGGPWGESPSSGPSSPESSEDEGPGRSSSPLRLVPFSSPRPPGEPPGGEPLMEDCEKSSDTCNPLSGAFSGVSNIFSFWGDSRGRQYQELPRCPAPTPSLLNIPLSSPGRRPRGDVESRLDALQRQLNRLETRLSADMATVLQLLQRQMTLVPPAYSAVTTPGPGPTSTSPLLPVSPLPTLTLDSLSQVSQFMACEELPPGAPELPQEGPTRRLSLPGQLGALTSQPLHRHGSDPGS

T1 sequence (P47900 whole entry): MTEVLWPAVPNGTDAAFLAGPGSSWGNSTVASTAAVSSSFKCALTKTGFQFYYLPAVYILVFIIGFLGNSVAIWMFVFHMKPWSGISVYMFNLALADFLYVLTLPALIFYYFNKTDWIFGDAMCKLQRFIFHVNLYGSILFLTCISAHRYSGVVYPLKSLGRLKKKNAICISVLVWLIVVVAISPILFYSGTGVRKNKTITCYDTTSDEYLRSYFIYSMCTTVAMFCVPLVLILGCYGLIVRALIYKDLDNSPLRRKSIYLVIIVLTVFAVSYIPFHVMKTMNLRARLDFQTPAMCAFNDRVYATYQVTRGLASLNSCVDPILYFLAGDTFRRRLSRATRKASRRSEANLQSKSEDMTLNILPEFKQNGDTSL

| Compound | IC50 [1] [nM] | remaining at 10 min, 0.5 µM [2] [%] | remaining at 10 min, 0.5 µM [3] [%] | remaining at 10 min, 0.5 µM [4] [%] | also measured |
| --- | --- | --- | --- | --- | --- |
| CC(C)CN1CCCC1c1ccc(NC(=O)Nc2ccccc2N2CC(C)(C)c3c(-c4ccc(F)cc4)ccc(O)c32)cc1 (centres undefined) | 0.02 | 58 | 39 | 53 | clearance [5]: 34 mL/min/kg; Vd [6]: 9.8 L/kg; bioavailability [7]: 4% |
| CC1(C)CN(c2ccccc2NC(=O)Nc2ccc(OC(F)(F)F)cc2)c2c(O)cc(F)c(-c3ccc(Cl)cc3)c21 | 1.06 | 83 | 90 | 79 | fold change (FC) [8]: 3.7; fold change (FC) [9]: 4.7; fold change (FC) [10]: 4.7; solubility [11]: < 1 µg/mL; clearance [12]: 1.3 mL/min/kg; Vd [13]: 0.4 L/kg; half-life [14]: 12 h; bioavailability [15]: 10%; IC50 [16]: 87 nM; inhibition (INH) [17]: 22%; inhibition (INH) [18]: 46%; inhibition (INH) [19]: 50%; inhibition (INH) [20]: 72%; inhibition (INH) [21]: 95%; fold change (FC) [22]: 1.1; fold change (FC) [23]: 1.4; fold change (FC) [24]: 2.7 |
| CC1(CO)CN(c2ccccc2NC(=O)Nc2nc3ccc(Cl)nc3s2)c2c(O)ccc(Cl)c21 (centres undefined) | – | – | – | – | inhibition [25]: 72% |
| CC1(C)CN(c2ccccc2NC(=O)Nc2ccc(OC(F)(F)F)cc2)c2c(O)ccc(-c3cccc(F)c3)c21 | 0.15 | 67 | 59 | 56 | – |
| CC1(C)CN(c2ccccc2NC(=O)Nc2nc3ccc(Cl)nc3s2)c2c(O)ccc(-c3ccc(F)cc3)c21 | 0.13 | 75 | 74 | 65 | – |
| CC1(C)CN(c2ccccc2NC(=O)Nc2ccc(OC(F)(F)F)cc2)c2c(O)ccc(-c3ccccc3F)c21 | 0.37 | 62 | 54 | 48 | – |
| CC1(C)CN(c2ccccc2NC(=O)Nc2ccc(OC(F)(F)F)cc2)c2c(O)ccc(-c3ccc(F)c(F)c3)c21 | 1.8 | 90 | 81 | 66 | – |
| CC1(C)CN(c2ccccc2NC(=O)Nc2csc(Cl)n2)c2c(O)ccc(-c3ccc(F)cc3)c21 | 0.03 | 80 | 0 | 75 | – |
| CC(C)(C)CN1CCC2(CC1)CN(c1ccccc1NC(=O)Nc1ccc(OC(F)(F)F)cc1)c1c(O)cc(F)c(-c3ccc(Cl)cc3)c12 | 0.16 | 78 | 72 | 74 | clearance [5]: 3.7 mL/min/kg; Vd [6]: 1.3 L/kg; bioavailability [7]: 15% |
| CC1(C(=O)O)CN(c2ccccc2NC(=O)Nc2nc3ccc(Cl)nc3s2)c2c(O)ccc(Cl)c21 (centres undefined) | – | – | – | – | inhibition [25]: 90% |
| CCOC(=O)C1(C)CN(c2ccccc2NC(=O)Nc2nc3ccc(Cl)nc3s2)c2c(O)ccc(Cl)c21 (centres undefined) | 0.05 | 47 | 14 | 54 | – |
| CC(=O)Oc1cc2c(s1)CCN(C(C(=O)C1CC1)c1ccccc1F)C2 (centres undefined) | – | – | – | – | inhibition [26]: Active; fold change (FC) [27]: 6 |
| CC1(C)CN(c2ccccc2NC(=O)Nc2ccc(OC(F)(F)F)cc2)c2c(O)ccc(-c3cc(F)cc(F)c3)c21 | 0.57 | 63 | 59 | 64 | – |
| CC1(C)CN(c2ccccc2NC(=O)Nc2ccc(OC(F)(F)F)cc2)c2c(O)ccc(-c3ccc(F)cc3)c21 | 0.33 | 87 | 89 | 83 | – |
| CC1(C)CN(c2ccccc2NC(=O)Nc2ccc(OC(F)(F)F)cc2)c2c(O)ccc(-c3ccc(C(F)(F)F)cc3)c21 | 1.51 | 96 | 94 | 89 | – |
| CC(C)(C)CN1CCC2(CC1)CN(c1ccccc1NC(=O)Nc1nc3ccc(Cl)nc3s1)c1c(O)ccc(Cl)c12 | – | – | – | 84 | inhibition at 1 µM [28]: 57%; clearance [5]: 10.4 mL/min/kg; Vd [6]: 5.4 L/kg |
| CC(C)(C)CN1CCC2(CC1)CN(c1ccccc1NC(=O)Nc1ccc(OC(F)(F)F)cc1)c1c(O)cc(F)c(-c3ccc(F)cc3)c12 | 0.09 | 81 | 80 | 67 | clearance [5]: 4.2 mL/min/kg; Vd [6]: 1 L/kg; bioavailability [7]: 17% |
| CC1(C)CN(c2ccccc2NC(=O)Nc2ccc(OC(F)(F)F)cc2)c2c(O)ccc(-c3ccccc3)c21 | 0.37 | 76 | 67 | 48 | – |
| CNC(=O)C1(C)CN(c2ccccc2NC(=O)Nc2nc3ccc(F)cc3s2)c2c(O)ccc(Cl)c21 (centres undefined) | – | 16 | 5 | 16 | inhibition [25]: 46% |
| CC1(C)CN(c2ccccc2NC(=O)Nc2ccc(OC(F)(F)F)cc2)c2c(O)cc(F)c(-c3ccc(Cl)s3)c21 | 2.3 | 92 | 79 | 88 | – |
| COC(=O)[C@H](c1ccccc1Cl)N1CCc2sccc2C1 [CLOPIDOGREL] | – | – | – | – | inhibition [26]: Active; fold change (FC) [27]: 6 |
| CC1(CC(F)(F)F)CN(c2ccccc2NC(=O)Nc2ccc(OC(F)(F)F)cc2)c2c(O)ccc(Cl)c21 (centres undefined) | 1.96 | 79 | 58 | 66 | – |
